ChEMBL document CHEMBL1155291, “Structure-activity relationship of dopaminergic halogenated 1-benzyl-tetrahydroisoquinoline derivatives” (Eur J Med Chem, 2009)

Key:
[1] = Displacement of [3H]SCH23390 from dopamine D1-like receptor in Wistar rat striatal membrane after 1 hr by scintillation counting; assay type: cell membranes, Striatum
In short: (§1)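 Striatal membranes from female Wistar rats, 100 µg/mL, in Tris-ions buffer pH 7.4 (120 mM NaCl, 2 mM CaCl2, 5 mM KCl, 1 mM MgCl2, 0.1% ascorbic acid). Incubated 1 h at 23 °C with 0.25 nM [3H]-SCH23390 and competitor 10^-10 to 10^-4 M. Non-specific binding with 30 µM SK&F38393. Filtration, then scintillation counting. Ki from KD 0.36 nM. Mean ± SEM of 3–6 experiments.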

[2] = Displacement of [3H]raclopride from dopamine D2-like receptor in Wistar rat striatal membrane after 1 hr by scintillation counting; assay type: cell membranes, Striatum
In short: as §1, with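 “200” for “100”, “0.5” for “0.25”, “[3H]-raclopride” for “[3H]-SCH23390”, “50” for “30”, “apomorphine.” for “SK&F38393.”, “1.25” for “0.36”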

Rattus norvegicus = species on record: Rattus norvegicus; experiment: Selectivity ratio of Ki of Wistar rat dopamine D1-like receptor to Ki for Wistar rat dopamine D2-like receptor

Row | SMILES | Ki [1] [nM] | pKi [1] | Ki [2] [nM] | pKi [2] | Ratio Ki (Rattus norvegicus)
1 | COc1cc2c(cc1Cl)CCN(C)C2Cc1ccc(Cl)cc1Cl (stereo not given) | 15100 | 4.84 | 6130 | 5.23 | 2.5
2 | COc1cc2c(cc1Cl)CCN(C)C2Cc1ccccc1Br (stereo not given) | 1320 | 5.89 | 1340 | 5.9 | 1
3 | COc1cc2c(cc1Cl)CCNC2Cc1ccc(Cl)cc1Cl (stereo not given) | 11300 | 5.01 | 3300 | 5.51 | 3.4
4 | CN1CCc2cc(Cl)c(O)cc2C1Cc1ccccc1Br (stereo not given) | 65 | 7.21 | 18 | 7.76 | 3.6

Further lines, results first:

Row | Ki [1] [nM] | pKi [1] | Ki [2] [nM] | pKi [2] | Ratio Ki (Rattus norvegicus) | SMILES
5 | 1530 | 5.83 | 245 | 6.63 | 6.2 | COc1cc2c(cc1Cl)CCNC2Cc1ccccc1Br (stereo not given)
6 | 241 | 6.71 | 269 | 6.64 | 0.9 | CN1CCc2cc(Cl)c(O)cc2C1Cc1ccc(Cl)cc1Cl (stereo not given)
7 | 110 | 7.06 | 46 | 7.39 | 2.4 | Oc1cc2c(cc1Cl)CCNC2Cc1ccccc1Br (stereo not given)
8 | 183 | 6.74 | 107 | 7 | 1.7 | Oc1cc2c(cc1Cl)CCNC2Cc1ccc(Cl)cc1Cl (stereo not given)
